Experimental data: ChEMBL document CHEMBL1131631, “Piperazinyl oxazolidinone antibacterial agents containing a pyridine, diazene, or triazene heteroaromatic ring” (1998)
Values after ≈ are worked out from the molar mass of the structure shown.

How the values were obtained:
[1] = tested on: Streptococcus pneumoniae; assay: MIC activity against Streptococcus pneumoniae UC9912; format: functional
Outline: (§1)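 MIC in µg/mL. S. aureus UC 9213 is methicillin-susceptible, and S. aureus UC 6685 and S. epidermidis UC 12084 are methicillin-resistant. E. faecalis UC 9217 and S. pneumoniae UC 9912 were also tested.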

[2] = tested on: Staphylococcus epidermidis; assay: Minimum inhibitory concentration against Staphylococcus epidermis UC12084; format: functional; outline: as §1
[3] = tested on: Enterococcus faecalis; assay: Minimum inhibitory concentration against Enterococcus faecalis UC9217; format: functional; outline: as §1
[4] = tested on: Caco-2; assay: (§2) permeability assessment across a monolayer of caco-2 cells in presence of GSH in aqueous base.; format: functional, Homo sapiens
[5] = tested on: Staphylococcus aureus; assay: Minimum inhibitory concentration against Staphylococcus aureus UC9213; format: functional; outline: as §1
[6] = tested on: Staphylococcus aureus; assay: compound was tested against Staphylococcus aureus UC9213 the eperezolid administered positive control expressed as ED50 values.; format: functional
Outline: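 Eperezolid was given orally in the same lethal systemic mouse S. aureus trial as the test agents. The ED50 is the mg/kg/dose that reduces mortality by 50%.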

[7] = tested on: Caco-2; assay: (§3) permeability assessment across a monolayer of caco-2 cells in absence of GSH in aqueous base.; format: functional, Homo sapiens
[8] = tested on: Staphylococcus aureus; assay: Minimum inhibitory concentration against Staphylococcus aureus UC6685; format: functional; outline: as §1
[9] = tested on: Staphylococcus aureus; assay: compound was tested against Staphylococcus aureus UC9213 after po administration.; format: functional
Outline: (§4)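 Lethal systemic S. aureus infection in mice, with oral dosing. The ED50 is the dose in mg/kg body weight per dose that reduces mortality by 50%. The 95% confidence limits are −50% and +100% of the nominal value.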

[10] = tested on: Caco-2; assay: (§5) permeability assessment across […]; format: functional, Homo sapiens
[11] = tested on: Mus musculus; assay: Compound was tested against Staphylococcus aureus UC9213 after po administration in mouse; format: functional; outline: as §4
[12] = tested on: Streptococcus pneumoniae; assay: Minimum inhibitory concentration Streptococcus pneumoniae UC9912; format: functional; outline: as §1
[13] = tested on: Mus musculus; assay: compound was tested against Staphylococcus aureus UC9213 the eperezolid administered (PO) in mouse positive control expressed as ED50 values.
[14] = tested on: Caco-2; assay: as §2; format: functional
[15] = tested on: Caco-2; assay: as §5; format: functional
[16] = tested on: Caco-2; assay: as §3; format: functional
[17] = tested on: Caco-2; assay: as §5; format: functional; remark: listed apart in the source
[18] = tested on: Mus musculus; assay: compound was tested against Staphylococcus aureus UC9213 the vancomycin administered (sc) in mouse positive control expressed as ED50 values.; format: functional

| Structure (SMILES) | MIC [1] | MIC [2] | MIC [3] | [A] [4] | MIC [5] | ED50 [6] | [A] [7] | MIC [8] | ED50 [9] | [EA] [10] | ED50 [11] | MIC [12] | ED50 [13] | [A] [14] | [EA] [15] | [A] [16] | [EA] [17] | ED50 [18] |
| --- | --- | --- | --- | --- | --- | --- | --- | --- | --- | --- | --- | --- | --- | --- | --- | --- | --- | --- |
| CC(=O)NC[C@H]1CN(c2ccc(N3CCN(c4ccnc(Cl)n4)CC3)c(F)c2)C(=O)O1 | 0.5 µg/mL (≈ 1.11 µM) | 0.5 µg/mL (≈ 1.11 µM) | 1 µg/mL (≈ 2.23 µM) | 17 µM | 2 µg/mL (≈ 4.46 µM) | 1.8 mg/kg | 17 µM | 1 µg/mL (≈ 2.23 µM) | 14.6 mg/kg | 50 µM |  |  |  |  |  |  |  |  |
| CC(=O)NC[C@H]1CN(c2ccc(N3CCN(c4ccncn4)CC3)c(F)c2)C(=O)O1 |  | 1 µg/mL (≈ 2.41 µM) | 1 µg/mL (≈ 2.41 µM) | 40 µM | 2 µg/mL (≈ 4.83 µM) |  | 40 µM | 2 µg/mL (≈ 4.83 µM) |  | 50 µM | 4.4 mg/kg | 0.5 µg/mL (≈ 1.21 µM) | 1.8 mg/kg |  |  |  |  |  |
| CC(=O)NC[C@H]1CN(c2ccc(N3CCN(c4cnccn4)CC3)c(F)c2)C(=O)O1 |  | 0.5 µg/mL (≈ 1.21 µM) | 2 µg/mL (≈ 4.83 µM) |  | 2 µg/mL (≈ 4.83 µM) |  |  | 1 µg/mL (≈ 2.41 µM) |  |  | 12.5 mg/kg | 0.5 µg/mL (≈ 1.21 µM) | 3.2 mg/kg |  |  |  |  |  |
| CC(=O)NC[C@H]1CN(c2ccc(N3CCN(c4cnnc(Cl)c4Cl)CC3)c(F)c2)C(=O)O1 |  | 1 µg/mL (≈ 2.07 µM) | 2 µg/mL (≈ 4.14 µM) |  | 2 µg/mL (≈ 4.14 µM) | 3.2 mg/kg |  | 2 µg/mL (≈ 4.14 µM) | > 20 mg/kg |  |  | 0.5 µg/mL (≈ 1.03 µM) |  | 34 µM | 0 µM | 34 µM | 50 µM |  |
| CC(=O)NC[C@H]1CN(c2ccc(N3CCN(c4ncccc4C#N)CC3)c(F)c2)C(=O)O1 |  | 0.5 µg/mL (≈ 1.14 µM) | 1 µg/mL (≈ 2.28 µM) |  | 2 µg/mL (≈ 4.56 µM) |  |  | 2 µg/mL (≈ 4.56 µM) |  |  | > 20 mg/kg | 0.5 µg/mL (≈ 1.14 µM) | 3.2 mg/kg |  |  |  |  |  |
| CC(=O)NC[C@H]1CN(c2ccc(N3CCN(c4cccnn4)CC3)c(F)c2)C(=O)O1 |  | 0.5 µg/mL (≈ 1.21 µM) | 2 µg/mL (≈ 4.83 µM) | 36 µM | 4 µg/mL (≈ 9.65 µM) |  |  | 2 µg/mL (≈ 4.83 µM) |  |  | 8.8 mg/kg | 0.5 µg/mL (≈ 1.21 µM) | 8.7 mg/kg |  |  |  |  |  |
| CC(=O)NC[C@H]1CN(c2ccc(N3CCN(c4ccc(C)nn4)CC3)c(F)c2)C(=O)O1 |  | 1 µg/mL (≈ 2.33 µM) | 2 µg/mL (≈ 4.67 µM) |  | 4 µg/mL (≈ 9.34 µM) |  |  | 2 µg/mL (≈ 4.67 µM) |  |  | 6.3 mg/kg | 0.5 µg/mL (≈ 1.17 µM) | 8.7 mg/kg |  |  |  |  |  |
| CC(=O)NC[C@H]1CN(c2ccc(N3CCN(c4ccccn4)CC3)c(F)c2)C(=O)O1 |  | 1 µg/mL (≈ 2.42 µM) | 2 µg/mL (≈ 4.84 µM) | 37 µM | 4 µg/mL (≈ 9.67 µM) |  | 37 µM | 2 µg/mL (≈ 4.84 µM) |  |  | 11.2 mg/kg | 0.5 µg/mL (≈ 1.21 µM) | 6 mg/kg |  |  |  |  |  |
| CC(=O)NC[C@H]1CN(c2ccc(N3CCOCC3)c(F)c2)C(=O)O1 [LINEZOLID] |  | 1 µg/mL (≈ 2.96 µM) |  |  |  |  |  |  |  |  | 5.6 mg/kg |  |  |  |  |  |  | 3.9 mg/kg |
| CC(=O)NC[C@H]1CN(c2ccc(N3CCN(c4ncccn4)CC3)c(F)c2)C(=O)O1 |  | 0.5 µg/mL (≈ 1.21 µM) | 2 µg/mL (≈ 4.83 µM) |  | 2 µg/mL (≈ 4.83 µM) |  |  | 2 µg/mL (≈ 4.83 µM) |  |  | 6 mg/kg | 0.5 µg/mL (≈ 1.21 µM) | 6.2 mg/kg |  |  |  |  |  |
| CC(=O)NC[C@H]1CN(c2ccc(N3CCN(c4cncc(Cl)n4)CC3)c(F)c2)C(=O)O1 |  | 0.5 µg/mL (≈ 1.11 µM) | 1 µg/mL (≈ 2.23 µM) |  | 2 µg/mL (≈ 4.46 µM) | 3.2 mg/kg |  | 1 µg/mL (≈ 2.23 µM) | > 20 mg/kg |  |  | 0.5 µg/mL (≈ 1.11 µM) |  |  |  |  |  |  |
| CC(=O)NC[C@H]1CN(c2ccc(N3CCN(c4cccc(Br)n4)CC3)c(F)c2)C(=O)O1 |  | 0.5 µg/mL (≈ 1.02 µM) | 1 µg/mL (≈ 2.03 µM) | 2.6 µM | 2 µg/mL (≈ 4.06 µM) | 2.7 mg/kg | 2.6 µM | 1 µg/mL (≈ 2.03 µM) | > 20 mg/kg | 50 µM |  | 0.5 µg/mL (≈ 1.02 µM) |  |  |  |  |  |  |
| CC(=O)NC[C@H]1CN(c2ccc(N3CCN(C(=O)CO)CC3)c(F)c2)C(=O)O1 [EPEREZOLID] |  | 0.5 µg/mL (≈ 1.27 µM) | 2 µg/mL (≈ 5.07 µM) |  | 4 µg/mL (≈ 10.1 µM) |  |  | 1 µg/mL (≈ 2.54 µM) |  |  | 1.9 mg/kg | 0.5 µg/mL (≈ 1.27 µM) |  |  |  |  |  | 3.9 mg/kg |
| CC(=O)NC[C@H]1CN(c2ccc(N3CCN(c4nc(N)nc(N)n4)CC3)c(F)c2)C(=O)O1 |  | 1 µg/mL (≈ 2.24 µM) | 2 µg/mL (≈ 4.49 µM) |  | 4 µg/mL (≈ 8.98 µM) |  |  | 4 µg/mL (≈ 8.98 µM) |  |  | > 20 mg/kg | 0.5 µg/mL (≈ 1.12 µM) | 4.4 mg/kg |  |  |  |  |  |
| CC(=O)NC[C@H]1CN(c2ccc(N3CCN(c4c(Cl)c(Cl)nc(Cl)c4Cl)CC3)c(F)c2)C(=O)O1 |  | > 16 µg/mL | > 16 µg/mL |  | > 16 µg/mL |  |  | > 16 µg/mL |  |  |  | > 16 µg/mL |  |  |  |  |  |  |
| CC(=O)NC[C@H]1CN(c2ccc(N3CCN(c4cc(C#N)ccn4)CC3)c(F)c2)C(=O)O1 |  | 1 µg/mL (≈ 2.28 µM) | 1 µg/mL (≈ 2.28 µM) |  | 1 µg/mL (≈ 2.28 µM) |  |  | 1 µg/mL (≈ 2.28 µM) |  |  |  | 0.5 µg/mL (≈ 1.14 µM) |  |  |  |  |  |  |
| CC(=O)NC[C@H]1CN(c2ccc(N3CCN(c4c(F)c(F)nc(F)c4F)CC3)c(F)c2)C(=O)O1 |  | > 16 µg/mL | > 16 µg/mL |  | > 16 µg/mL |  |  | > 16 µg/mL |  |  |  | 2 µg/mL (≈ 4.12 µM) |  |  |  |  |  |  |
| CC(=O)NC[C@H]1CN(c2ccc(N3CCN(c4ccc(C#N)cn4)CC3)c(F)c2)C(=O)O1 |  | 0.5 µg/mL (≈ 1.14 µM) | 1 µg/mL (≈ 2.28 µM) |  | 2 µg/mL (≈ 4.56 µM) |  |  | 2 µg/mL (≈ 4.56 µM) |  |  | 6.8 mg/kg | 0.5 µg/mL (≈ 1.14 µM) | 5.8 mg/kg |  |  |  |  |  |
| CC(=O)NC[C@H]1CN(c2ccc(N3CCN(c4cc(C)c(Cl)nn4)CC3)c(F)c2)C(=O)O1 |  | 2 µg/mL (≈ 4.32 µM) | 4 µg/mL (≈ 8.64 µM) |  | 8 µg/mL (≈ 17.3 µM) | 8.7 mg/kg |  | 4 µg/mL (≈ 8.64 µM) | > 20 mg/kg |  |  | 1 µg/mL (≈ 2.16 µM) |  |  |  |  |  |  |
